The source made the active and inactive calls. The calls are words filed in the database; no cut-off is given here.
Assays:
[1] = test system: HL-60; test: Induction of apoptosis in human HL60 cells by propidium iodide staining based flow cytometric analysis; assay type: functional
Summary of the method: (§1)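 After treatment, cells harvested, fixed in ice-cold 70% ethanol at 4 °C, stained 30 min at 37 °C in the dark with 100 µg/mL propidium iodide plus 10 µg/mL RNase A; 10,000 gated cells analysed at 488 nm with debris excluded; apoptosis followed over time; mean ± S.E.M. of three independent experiments run in triplicate.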

[2] = test system: HL-60; test: Induction of cell cycle arrest in human HL60 cells assessed as accumulation at G2/M phase after 18 hrs by propidium iodide staining based flow cytometric analysis; assay type: functional
Summary of the method: (§2)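 Propidium iodide/RNase A flow cytometry of ethanol-fixed cells, 10,000 gated events at 488 nm; G2/M fraction measured after 18 h treatment (HL-60, MCF-7) or 24 h (K562); mean ± S.E.M. of three independent experiments.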

[3] = test system: K562; test: Induction of cell cycle arrest in human K562 cells assessed as accumulation at G2/M phase after 24 hrs by propidium iodide staining based flow cytometric analysis; assay type: functional; summary of the method: as §2
[4] = test system: MCF7; test: Antiproliferative activity against human MCF7 cells after 3 days incubation by alamar blue method; assay type: functional; settings: for GI50: MCF7, 72 h
Summary of the method: (§3)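 HL-60 and K562 grown in RPMI 1640, MCF-7 in DMEM, each with 10% FCS, penicillin G and streptomycin. Seeded at 4x10⁴ (HL-60, K562) or 2x10⁴ (MCF-7) cells per well with serial compound dilutions, incubated 3 days at 37 °C. Alamar blue added for 3 h at 37 °C in the dark, fluorescence read at ex 544/em 590 nm. IC50 versus untreated controls by linear regression.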

[5] = test system: K562; test: Antiproliferative activity against human K562 cells after 3 days incubation by alamar blue method; assay type: functional; settings: for GI50: K562, 72 h; summary of the method: as §3
[6] = test system: Nucleic Acid; test: Induction of DNA intercalation of plasmid pQE30 DNA at 0.01 to 1 mM by electrophoretic mobility assay; assay type: nucleic-acid assay; settings: Escherichia coli
Summary of the method: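 Compound dissolved in methanol and incubated with double-strand plasmid pQE-30 DNA for 10 min at 37 °C; gel loading buffer added and samples run on 0.7% agarose to separate closed circular and supercoiled forms.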

[7] = test system: HL-60; test: Antiproliferative activity against human HL60 cells after 3 days incubation by alamar blue method; assay type: functional; settings: for GI50: HL-60, 72 h; summary of the method: as §3
[8] = test system: MCF7; test: Induction of apoptosis in human MCF7 cells by propidium iodide staining based flow cytometric analysis; assay type: functional; summary of the method: as §1
[9] = test system: MCF7; test: Induction of cell cycle arrest in human MCF7 cells assessed as accumulation at G2/M phase after 18 hrs by propidium iodide staining based flow cytometric analysis; assay type: functional; summary of the method: as §2
[10] = test system: K562; test: Induction of apoptosis in human K562 cells by propidium iodide staining based flow cytometric analysis; assay type: functional; summary of the method: as §1
[11] = test system: MT4; test: Antiproliferative activity against human MT4 cells after 96 hrs by MTT assay; assay type: functional, cell-based; settings: MT4, 96 h
Summary of the method: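 Exponentially growing MT-4 cells (CD4+ human T-cells carrying integrated HTLV-1 genome), seeded at 1×10^5 cells/mL in RPMI-1640 with 10% FCS and antibiotics. Serial dilutions of compound (DMSO stock 100 mM, diluted in medium), 37 °C, 5% CO₂, 96 h. Viability read by MTT. 50% inhibition versus untreated controls by linear regression. Mean ± SD of three independent determinations.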

[12] = target: Tubulin (Homo sapiens) (UniProt P68371+Q9H4B7+P0DPH7+P68366+Q13509+Q71U36+P04350+Q3ZCM7+P07437+P68363+Q9BQE3+Q6PEY2+Q13885+Q9BVA1+Q9BUF5); test: Induction of Tubulin depolymerization in human MCF7 cells by immunofluorescence analysis; assay type: cell-based
Summary of the method: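 MCF-7 cells grown and treated on chamber slides, fixed in ice-cold 100% methanol, washed in PBS with 0.1% Triton X-100, blocked 30 min in 5% BSA, then mouse anti-tubulin for 1 h and Alexa 488 secondary for 1 h; DNA counterstained with 0.2 μg/mL propidium iodide for 2 min. Paclitaxel and PBOX-15 served as tubulin controls.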

[13] = test system: HepG2; test: Cytotoxicity against human HepG2 cells after 96 hrs by MTT assay; assay type: functional, cell-based; settings: HepG2, 96 h
Summary of the method: (§4)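 ATCC cell lines, mycoplasma-free by Hoechst staining. Haematological lines in RPMI-1640, solid-tumour and normal fibroblast lines in their own media, all with 10% FCS and antibiotics, at 37 °C in 5% CO₂. Compounds added as serial dilutions from a 100 mM DMSO stock diluted in medium. Viability by MTT after 96 h at 37 °C. Mean ± SD of three independent determinations.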

[14] = test system: CCRF-CEM; test: Cytotoxicity against human CCRF-CEM cells after 96 hrs by MTT assay; assay type: functional, cell-based; summary of the method: as §4
[15] = test system: WIL2-NS; test: Cytotoxicity against human WIL2-NS cells after 96 hrs by MTT assay; assay type: functional, cell-based; summary of the method: as §4
[16] = test system: MCF7; test: Cytotoxicity against human MCF7 cells after 96 hrs by MTT assay; assay type: functional, cell-based; settings: MCF7, 96 h; summary of the method: as §4
[17] = test system: CCRF-SB; test: Cytotoxicity against human CCRF-SB cells after 96 hrs by MTT assay; assay type: functional, cell-based; summary of the method: as §4
[18] = Cytotoxicity against human CRL7065 cells after 96 hrs by MTT assay; assay type: cell-based; settings: CRL-7065, 96 h; summary of the method: as §4
[19] = Cytotoxicity against human SKMES1 cells after 96 hrs by MTT assay; assay type: functional, cell-based; settings: SK-MES-1, 96 h; summary of the method: as §4
[20] = test system: MRC5; test: Cytotoxicity against human MRC5 cells after 96 hrs by MTT assay; assay type: cell-based; settings: MRC5, 96 h; summary of the method: as §4
[21] = test system: SK-MEL-28; test: Cytotoxicity against human SK-MEL-28 cells after 96 hrs by MTT assay; assay type: functional, cell-based; settings: SK-MEL-28, 96 h; summary of the method: as §4
[22] = test system: DU-145; test: Cytotoxicity against human DU145 cells after 96 hrs by MTT assay; assay type: functional, cell-based; settings: DU-145, 96 h; summary of the method: as §4

Structure (SMILES)	Activity ([1]; TDE = time-dependent effect)	Activity [4]	GI50 [4]	Activity [5]	GI50 [5]	Activity [7]	GI50 [7]	Activity [8]	Activity ([8]; TDE = time-dependent effect)	Activity ([10]; TDE = time-dependent effect)	EC50 [11]	Activity [12]	further results
CS(=O)(=O)/C(C#N)=C/c1c(-c2ccccc2)[nH]c2ccccc12	tde	Dose-dependent effect	> 10 µM	Dose-dependent effect	> 10 µM	Dose-dependent effect	1.32 µM	28.4%	tde	tde	0.3 µM	Active	Activity [2]: 39.7%; Activity [3]: 46.8%; Activity [6]: inactive; Activity [9]: 41.3%; Activity [10]: 47.5%
CC(=O)OC1=C(c2cccc3ccccc23)Oc2cc3ccccc3cc2-n2cccc21												Active	
N#C/C(=C\c1c(-c2ccccc2)[nH]c2ccccc12)C(=O)c1cccs1	tde	Dose-dependent effect	> 10 µM	Dose-dependent effect	> 10 µM	Dose-dependent effect	2.11 µM	34.1%	tde	tde	0.4 µM		EC50 [13]: 25 µM; EC50 [14]: 1.2 µM; EC50 [15]: 6.4 µM; EC50 [16]: 29 µM; EC50 [17]: 0.6 µM; EC50 [18]: 45 µM; Activity [1]: 61.3%; EC50 [19]: 4 µM; EC50 [20]: 20 µM; EC50 [21]: 28 µM; EC50 [22]: 11 µM

From ChEMBL document CHEMBL3616442, “Unconventional Knoevenagel-type indoles: Synthesis and cell-based studies for the identification of pro-apoptotic agents” (Eur J Med Chem, 2015)
